The results in this text go back to PubChem BioAssay.

Each structure is given as a SMILES string. Some of the results follow. Values without a mark were called inactive.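 Rule for the calls: active = mean percent activation of the reporter above a cutoff set as the average over tested compounds plus their standard deviation; inactive = the rest.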

Sequence of Oxysterols receptor LXR-beta (Homo sapiens) (P55055 whole entry, looked up, the tested form may be a part): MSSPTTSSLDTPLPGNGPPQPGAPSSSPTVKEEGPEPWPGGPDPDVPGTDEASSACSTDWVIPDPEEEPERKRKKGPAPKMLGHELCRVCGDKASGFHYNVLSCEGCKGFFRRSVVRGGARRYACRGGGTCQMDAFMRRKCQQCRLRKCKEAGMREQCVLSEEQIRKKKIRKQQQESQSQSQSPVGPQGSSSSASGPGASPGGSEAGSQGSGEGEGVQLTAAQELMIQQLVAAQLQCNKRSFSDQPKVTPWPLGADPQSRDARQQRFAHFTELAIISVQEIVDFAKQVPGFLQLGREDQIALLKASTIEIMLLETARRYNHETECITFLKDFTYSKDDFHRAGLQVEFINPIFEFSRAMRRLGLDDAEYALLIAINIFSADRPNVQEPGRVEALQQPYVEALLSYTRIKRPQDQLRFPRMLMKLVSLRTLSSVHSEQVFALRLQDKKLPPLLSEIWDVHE

For this assay, the target named is Oxysterols receptor LXR-beta (Homo sapiens) (UniProt P55055). Description: LXR agonists, Gal4 luciferase reporter, confirmation, counter-screen for hcDAF-12 agonist project, cell-based, luminescence, HEK293, H. contortus campaign (AID 743027). Particulars: HEK293 Gal4-LXR tk-luc reporter, 24 h, at 6.8 µM, hits give high values, normalized: DMSO 0%, positive control 100%. In a few lines:
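Assay system: Gal4-LXR and tk-luc reporter transfected HEK293 cells; Compound: 6.8 µM single dose; Times: one-day compound treatment at 37 °C; Technique: One-Glo luciferase luminescence; Read-out basis: % activation relative to DMSO and positive-control wells; Benchmarks: DMSO low control, positive-control high control; Repeats: three replicates per compound.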
Background: Reporter assays use an easily measured gene product as a stand-in for the process of interest.
`COc1cc2ccccc2cc1C(=O)Nc1ccccc1C`: the activation is 0.82%.
For `O=C(OCC(=O)c1c[nH]c2ccccc12)c1cccc(O)c1` the value was 0.27%; for `Cc1cnc(NC(=O)c2ccc(Cl)nc2)s1`, 0.78%; for `COc1ccc(OCc2cc(C(=O)N3CCCC3)no2)c2ccccc12`, 0.67%.
For `O=[N+]([O-])c1ccc2oc(-c3cccc(O)c3)nc2c1`, the activation was 1.82%.
For `CCc1ccc(-c2cc(C(=O)NN3CCN(C)CC3)c3ccccc3n2)cc1` the value was -0.24%; for `COc1ccc(C(=O)Nc2sc(C)c(C)c2CN2CCOCC2)cc1`, 0.23%.
For `Cc1ccccc1C(=O)N[C@H](C(=O)N1CCC[C@H]1C(=O)NCc1ccccc1)C(C)C` the value was -0.15%; for `O=C(NC1CCCCC1)C(c1cc2ccccc2o1)n1c(=O)c(-c2ccco2)nc2ccccc21` (configuration not stated), 0.03%.
For `Cc1ccccc1Nc1nnc(SCC(=O)c2cc3ccccc3o2)s1` the value was -0.11%; for `O=C(O)c1[nH]c2ccccc2c1C(c1cccc(O)c1)c1c(C(=O)O)[nH]c2ccccc12`, -0.02%.
As to `Nc1ccccc1/C=N\N=C/c1ccccc1N`, the activation is 1.76%.
As to `Clc1ccc(-c2cc(-c3ccccn3)on2)c(Cl)c1`, the activation is 1.95%.
Turning to `O=C(O)CN1c2cccc3cccc(c23)S1(=O)=O`, the activation was -0.29%.
In the case of `O=C(COc1cccc(Cl)c1)NCc1ccccc1` it was -0.12%; in that of `N[C@@H](Cc1ccccc1)C(=O)N1CCC(C(=O)NCC(=O)Nc2ccc(F)cc2)CC1`, -0.2%; in that of `COc1ccccc1C(=O)NCc1nnc(SC(C)C(=O)Nc2nccs2)n1C` (configuration not stated), -0.14%.
In the case of `Cc1ccnc(NC(=O)c2ccoc2C)c1` it was 0.3%.
For `CC(C)(C)NC(=O)C(c1ccncc1)N(C(=O)CNC(=O)c1ccco1)c1ccc2c(c1)OCO2` (configuration not stated) the value was -0.43%; for `O=C(Cn1ccc([N+](=O)[O-])n1)NCc1cccs1`, -0.27%; for `CC(C)c1ccc(C=NNc2ccc([N+](=O)[O-])cn2)cc1`, 1.84%.
Consider `O=C(NC(Cc1c[nH]c2ccccc12)C(=O)O)/C(=C/c1ccco1)NC(=O)c1ccccc1` (configuration not stated), for which the activation is 0.05%.
